Laboratory results from BindingDB's records for doi:10.1128/AAC.00443-09 (University of Medicine and Dentistry of New Jersey, 2009).

What was measured:
[1] = target: 1,3-beta-glucan synthase (Candida glabrata, UniProt F5BCZ9, S663P); assay: Inhibition of Candida glabrata isolate 3830 1,3-beta-D-glucan synthase wild type Fks1p/Fks2p S663P mutant
Method in brief: (§1)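 Cells grown in YPD broth at 35°C with vigorous shaking to early stationary phase. Membrane protein extracted and glucan synthase partially purified by product entrapment. Filtration polymerization assay measured [3H]glucose incorporation into product, started by adding enzyme. Echinocandin serial dilutions spanned 0.01–10,000 ng/ml, with 1% DMSO controls for anidulafungin. IC50 from variable-slope sigmoidal fit.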

[2] = target: 1,3-beta-glucan synthase (Candida glabrata, UniProt E2GKZ4, S629P); assay: Inhibition of Candida glabrata isolate 5847 1,3-beta-D-glucan synthase Fks1p S629P mutant/wild type Fks2p; method in brief: as §1
[3] = target: 1,3-beta-glucan synthase (Candida glabrata, UniProt F5BCZ9, F659S); assay: Inhibition of Candida glabrata isolate 41026 1,3-beta-D-glucan synthase wild type Fks1p/Fks2p F659S mutant; method in brief: as §1
[4] = target: 1,3-beta-glucan synthase (Candida glabrata, UniProt F5BCZ9, D666G); assay: Inhibition of Candida glabrata isolate 41400 1,3-beta-D-glucan synthase wild type Fks1p/Fks2p D666G mutant; method in brief: as §1
[5] = target: 1,3-beta-glucan synthase (Candida glabrata, UniProt F5BCZ9, W1375L); assay: Inhibition of Candida glabrata isolate 5416 1,3-beta-D-glucan synthase wild type Fks1p/Fks2p W1375L mutant; method in brief: as §1
[6] = target: 1,3-beta-glucan synthase (Candida glabrata, UniProt F5BCZ9, F659V); assay: Inhibition of Candida glabrata isolate 234 1,3-beta-D-glucan synthase wild type Fks1p/Fks2p F659V mutant; method in brief: as §1
[7] = target: 1,3-beta-glucan synthase (Candida glabrata, UniProt E2GKZ4, D632E); assay: Inhibition of Candida glabrata isolate 3169 1,3-beta-D-glucan synthase Fks1p D632E mutant/wild type Fks2p; method in brief: as §1
[8] = target: 1,3-beta-glucan synthase (Candida glabrata, UniProt F5BCZ9, D666E); assay: Inhibition of Candida glabrata isolate 42031 1,3-beta-D-glucan synthase wild type Fks1p/Fks2p D666E mutant; method in brief: as §1
[9] = target: 1,3-beta-glucan synthase (Candida glabrata, UniProt F5BCZ9, P667T); assay: Inhibition of Candida glabrata isolate 51916 1,3-beta-D-glucan synthase wild type Fks1p/Fks2p P667T mutant; method in brief: as §1

Chain of 1,3-beta-glucan synthase (Candida glabrata, UniProt E2GKZ4, D632E) (E2GKZ4 entry or part of it D632E): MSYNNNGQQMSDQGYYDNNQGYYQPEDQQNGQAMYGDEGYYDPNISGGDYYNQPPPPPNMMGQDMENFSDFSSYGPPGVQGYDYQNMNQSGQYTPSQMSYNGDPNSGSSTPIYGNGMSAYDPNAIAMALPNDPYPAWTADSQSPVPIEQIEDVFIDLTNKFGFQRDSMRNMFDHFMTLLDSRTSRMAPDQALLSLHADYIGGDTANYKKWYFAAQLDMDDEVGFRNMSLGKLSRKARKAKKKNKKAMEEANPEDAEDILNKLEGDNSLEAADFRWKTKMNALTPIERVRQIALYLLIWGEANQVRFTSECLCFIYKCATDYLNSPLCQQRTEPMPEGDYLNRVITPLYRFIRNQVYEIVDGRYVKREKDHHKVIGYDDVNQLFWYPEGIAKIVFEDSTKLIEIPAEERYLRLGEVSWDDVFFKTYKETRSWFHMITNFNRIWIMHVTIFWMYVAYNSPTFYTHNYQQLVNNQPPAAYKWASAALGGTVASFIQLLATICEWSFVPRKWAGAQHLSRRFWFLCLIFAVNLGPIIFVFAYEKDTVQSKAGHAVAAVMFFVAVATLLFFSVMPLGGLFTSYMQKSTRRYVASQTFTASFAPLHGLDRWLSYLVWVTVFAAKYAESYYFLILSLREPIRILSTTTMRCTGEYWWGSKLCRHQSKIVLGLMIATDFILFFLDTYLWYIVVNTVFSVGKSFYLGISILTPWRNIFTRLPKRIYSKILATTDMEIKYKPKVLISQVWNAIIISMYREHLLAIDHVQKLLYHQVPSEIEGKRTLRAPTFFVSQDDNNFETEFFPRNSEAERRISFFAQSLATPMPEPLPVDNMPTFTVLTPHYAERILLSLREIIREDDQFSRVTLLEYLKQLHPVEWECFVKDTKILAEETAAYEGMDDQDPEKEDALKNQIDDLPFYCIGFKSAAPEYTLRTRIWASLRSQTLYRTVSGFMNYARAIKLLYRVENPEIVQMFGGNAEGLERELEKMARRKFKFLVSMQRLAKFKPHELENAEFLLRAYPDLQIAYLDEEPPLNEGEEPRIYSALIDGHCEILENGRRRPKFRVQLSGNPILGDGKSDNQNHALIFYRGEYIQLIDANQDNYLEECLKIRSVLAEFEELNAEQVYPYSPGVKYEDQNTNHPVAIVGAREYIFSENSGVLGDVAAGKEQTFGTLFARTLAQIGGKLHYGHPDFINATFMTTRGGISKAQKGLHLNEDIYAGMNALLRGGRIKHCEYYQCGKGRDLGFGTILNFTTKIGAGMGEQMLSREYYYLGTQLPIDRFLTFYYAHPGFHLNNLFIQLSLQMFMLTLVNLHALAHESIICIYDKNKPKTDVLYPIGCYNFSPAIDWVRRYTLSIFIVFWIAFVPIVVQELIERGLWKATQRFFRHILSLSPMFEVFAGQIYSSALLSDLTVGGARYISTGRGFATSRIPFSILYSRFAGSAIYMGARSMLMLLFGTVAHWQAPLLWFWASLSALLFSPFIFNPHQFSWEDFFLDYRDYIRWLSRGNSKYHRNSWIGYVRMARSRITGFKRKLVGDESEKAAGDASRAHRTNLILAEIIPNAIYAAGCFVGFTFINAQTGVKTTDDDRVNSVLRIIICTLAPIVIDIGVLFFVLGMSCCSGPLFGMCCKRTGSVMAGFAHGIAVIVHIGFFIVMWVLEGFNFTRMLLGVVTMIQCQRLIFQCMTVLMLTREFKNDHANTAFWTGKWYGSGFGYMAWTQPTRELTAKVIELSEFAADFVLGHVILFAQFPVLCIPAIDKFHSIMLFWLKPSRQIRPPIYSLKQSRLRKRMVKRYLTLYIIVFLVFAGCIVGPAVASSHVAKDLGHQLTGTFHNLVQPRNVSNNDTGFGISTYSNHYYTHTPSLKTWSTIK
Chain of 1,3-beta-glucan synthase (Candida glabrata, UniProt F5BCZ9, F659V) (F5BCZ9 entry or part of it F659V): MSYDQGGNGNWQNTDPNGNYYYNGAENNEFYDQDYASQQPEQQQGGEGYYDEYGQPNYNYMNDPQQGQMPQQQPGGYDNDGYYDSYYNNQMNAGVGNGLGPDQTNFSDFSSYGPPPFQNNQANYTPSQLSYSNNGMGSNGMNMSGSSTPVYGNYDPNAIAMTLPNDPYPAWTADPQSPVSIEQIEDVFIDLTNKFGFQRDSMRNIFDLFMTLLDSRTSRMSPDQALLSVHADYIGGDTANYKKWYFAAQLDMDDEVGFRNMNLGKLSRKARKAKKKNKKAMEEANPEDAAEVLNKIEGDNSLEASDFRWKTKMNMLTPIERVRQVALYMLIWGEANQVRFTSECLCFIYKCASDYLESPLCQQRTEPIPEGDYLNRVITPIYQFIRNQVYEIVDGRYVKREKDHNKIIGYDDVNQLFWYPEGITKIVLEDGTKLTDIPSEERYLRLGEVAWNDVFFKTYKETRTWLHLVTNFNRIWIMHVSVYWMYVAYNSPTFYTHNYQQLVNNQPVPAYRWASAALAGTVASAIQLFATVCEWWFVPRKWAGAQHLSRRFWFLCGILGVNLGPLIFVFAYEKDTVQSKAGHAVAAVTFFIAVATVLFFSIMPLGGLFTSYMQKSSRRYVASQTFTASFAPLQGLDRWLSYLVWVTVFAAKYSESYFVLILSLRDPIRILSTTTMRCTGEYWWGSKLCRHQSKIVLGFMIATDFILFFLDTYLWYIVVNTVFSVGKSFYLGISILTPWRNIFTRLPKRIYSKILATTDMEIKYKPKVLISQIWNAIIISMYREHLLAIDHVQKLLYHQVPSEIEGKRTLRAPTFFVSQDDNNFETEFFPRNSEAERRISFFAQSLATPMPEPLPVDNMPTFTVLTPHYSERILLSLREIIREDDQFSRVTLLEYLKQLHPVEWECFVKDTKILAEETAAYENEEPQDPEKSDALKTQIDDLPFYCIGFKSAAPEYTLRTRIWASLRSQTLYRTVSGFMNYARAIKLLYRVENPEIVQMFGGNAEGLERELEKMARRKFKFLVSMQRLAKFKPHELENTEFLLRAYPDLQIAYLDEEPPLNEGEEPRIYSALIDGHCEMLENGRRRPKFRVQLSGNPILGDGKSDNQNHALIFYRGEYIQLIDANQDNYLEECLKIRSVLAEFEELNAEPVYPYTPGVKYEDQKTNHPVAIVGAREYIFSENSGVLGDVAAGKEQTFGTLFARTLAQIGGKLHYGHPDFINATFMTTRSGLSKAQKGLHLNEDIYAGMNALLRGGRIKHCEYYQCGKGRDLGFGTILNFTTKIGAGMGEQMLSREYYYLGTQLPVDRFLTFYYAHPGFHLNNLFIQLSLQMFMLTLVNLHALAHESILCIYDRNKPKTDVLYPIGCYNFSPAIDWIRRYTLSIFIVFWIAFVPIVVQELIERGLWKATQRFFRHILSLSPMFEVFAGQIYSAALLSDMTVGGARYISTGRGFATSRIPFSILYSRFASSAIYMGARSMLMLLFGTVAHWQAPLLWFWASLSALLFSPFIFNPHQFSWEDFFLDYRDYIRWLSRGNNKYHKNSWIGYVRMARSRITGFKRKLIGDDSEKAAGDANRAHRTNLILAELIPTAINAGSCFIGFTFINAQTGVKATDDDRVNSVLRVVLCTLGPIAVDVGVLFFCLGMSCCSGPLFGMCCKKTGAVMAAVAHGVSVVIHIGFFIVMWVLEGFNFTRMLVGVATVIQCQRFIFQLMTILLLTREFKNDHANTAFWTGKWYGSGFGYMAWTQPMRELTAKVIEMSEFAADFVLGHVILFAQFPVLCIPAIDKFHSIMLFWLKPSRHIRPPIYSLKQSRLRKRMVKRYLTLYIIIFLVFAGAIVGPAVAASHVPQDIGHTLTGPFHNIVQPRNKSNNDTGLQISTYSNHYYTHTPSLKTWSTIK

For CCC(C)CC(C)CCCCCCCCC(=O)N[C@H]1C[C@@H](O)[C@@H](NCCN)NC(=O)[C@@H]2[C@@H](O)CCN2C(=O)[C@H]([C@H](O)CCN)NC(=O)[C@H]([C@H](O)[C@@H](O)c2ccc(O)cc2)NC(=O)[C@@H]2C[C@@H](O)CN2C(=O)[C@H]([C@@H](C)O)NC1=O (some centres undefined) [CHEBI:474180], which IC50 [1] is on record?
The IC50 was 5120 nM.

What about the IC50 [2] of the same compound?
Its IC50 is 4990 nM.

What about the IC50 [3] of the same compound?
The IC50 was 1060 nM.

And the IC50 [4]?
Its IC50 is 507 nM.

And the IC50 [5]?
Its IC50 is 608 nM.

What about the IC50 [6] of the same compound?
The IC50 was 115 nM.

And the IC50 [7]?
Its IC50 is 845 nM.

And the IC50 [8]?
Its IC50 is 258 nM.

What about the IC50 [9] of the same compound?
Its IC50 is 166 nM.
